Results taken from ChEMBL document CHEMBL1126043, “Novel thiazolidine-2,4-diones as potent euglycemic agents” (1992).

What was measured:
Format in all cases: functional
Mus musculus [1] = assay: In vivo euglycemic activity (administered by oral gavage) in C57/6J-ob/ob mice by normalization of blood glucose levels at a dose of 10 mg/kg.
Method in brief: (§1)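 Mice bled from retro-orbital sinus into tubes with 2% sodium heparin for baseline glucose, then dosed by oral gavage once daily for 4 days in 0.25% (w/v) methylcellulose in water, no pH adjustment (0.1 mL per 20 g). Bled 24 h after fourth dose. Samples centrifuged 2 min at 10000g. Plasma glucose measured by hexokinase UV method. Results scaled to vehicle (0%) and ciglitazone 50 mg/kg (100%).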

Mus musculus [2] = assay: In vivo euglycemic activity (administered by oral gavage) in C57/6J-ob/ob mice by normalization of blood glucose levels at a dose of 0.5 mg/kg.; method in brief: as §1
Mus musculus [3] = assay: In vivo euglycemic activity (administered by oral gavage) in C57/6J-ob/ob mice measured by normalization of blood glucose levels at a dose of 5 mg/kg.
Mus musculus [4] = assay: In vivo euglycemic activity of the compound (administered by oral gavage) in C57/6J-ob/ob mice is measured by normalization of blood glucose levels at a dose of 2.5(mg/kg); method in brief: as §1
Mus musculus [5] = assay: In vivo euglycemic activity (administered by oral gavage) in C57/6J-ob/ob mice by normalization of blood glucose levels at a dose of 1 mg/kg.; method in brief: as §1

Structure (SMILES): COc1ccccc1CCC(=O)c1ccc(CC2SC(=O)NC2=O)cc1 (stereo not drawn)
- Normalization (Mus musculus [1]): 0%

Structure (SMILES): O=C1NC(=O)C(Cc2ccc(C(=O)CCc3ccco3)cc2)S1 (stereo not drawn)
- Normalization (Mus musculus [1]): 24%

Structure (SMILES): Cc1oc(-c2ccccc2)nc1CCSc1ccc(CC2SC(=O)NC2=O)cc1 (stereo not drawn)
- Normalization (Mus musculus [2]): 0%

Structure (SMILES): Cc1oc(-c2ccccc2)nc1CN(C)C(=O)c1ccc(CC2SC(=O)NC2=O)cc1 (stereo not drawn)
- Normalization (Mus musculus [3]): 83%
- Normalization (Mus musculus [4]): 0%

Structure (SMILES): COc1ccc(CCC(=O)c2ccc(CC3SC(=O)NC3=O)cc2)cc1 (stereo not drawn)
- Normalization (Mus musculus [1]): 50%

Structure (SMILES): Cc1oc(-c2ccco2)nc1CCC(=O)c1ccc(CC2SC(=O)NC2=O)cc1 (stereo not drawn)
- Normalization (Mus musculus [5]): 61%

Structure (SMILES): Cc1ccc(-c2nc(CCC(=O)c3ccc(CC4SC(=O)NC4=O)s3)c(C)o2)cc1 (stereo not drawn)
- Normalization (Mus musculus [2]): 27%
- Normalization (Mus musculus [5]): 100%

Structure (SMILES): Cc1nc(-c2ccccc2)c(CCC(=O)c2ccc(CC3SC(=O)NC3=O)cc2)s1 (stereo not drawn)
- Normalization (Mus musculus [3]): 61%
- Normalization (Mus musculus [4]): 0%

Structure (SMILES): CCN(C(=O)Cc1nc(-c2ccccc2)oc1C)c1ccc(CC2SC(=O)NC2=O)cc1 (stereo not drawn)
- Normalization (Mus musculus [3]): 25%

Structure (SMILES): O=C1NC(=O)C(Cc2ccc(C(=O)/C=C/c3ccccc3C(F)(F)F)cc2)S1 (stereo not drawn)
- Normalization (Mus musculus [3]): 39%
- Normalization (Mus musculus [1]): 57%

Structure (SMILES): Cc1oc(-c2ccc(C(F)(F)F)cc2)nc1CCC(=O)c1ccc(/C=C2\SC(=O)NC2=O)cc1
- Normalization (Mus musculus [2]): 28%
- Normalization (Mus musculus [5]): 58%

Structure (SMILES): Cc1oc(-c2ccc(C(F)(F)F)cc2)nc1CCC(=O)c1ccc(CC2SC(=O)NC2=O)s1 (stereo not drawn)
- Normalization (Mus musculus [2]): 27%
- Normalization (Mus musculus [5]): 78%

Structure (SMILES): COc1ccc(-c2nc(CCC(=O)c3ccc(/C=C4\SC(=O)NC4=O)cc3)c(C)o2)cc1
- Normalization (Mus musculus [5]): 62%

Structure (SMILES): O=C1NC(=O)C(Cc2ccc(C(=O)Cc3ccccc3)cc2)S1 (stereo not drawn)
- Normalization (Mus musculus [1]): 0%

Structure (SMILES): CN(C)c1ccc(/C=C/C(=O)c2ccc(CC3SC(=O)NC3=O)cc2)cc1 (stereo not drawn)
- Normalization (Mus musculus [1]): 17%

Structure (SMILES): Cc1oc(-c2ccccc2)nc1CN(C(=O)c1ccc(CC2SC(=O)NC2=O)cc1)c1ccccc1 (stereo not drawn)
- Normalization (Mus musculus [3]): 23%

Structure (SMILES): Cc1oc(-c2ccc3ccccc3c2)nc1CCC(=O)c1ccc(/C=C2\SC(=O)NC2=O)cc1
- Normalization (Mus musculus [2]): 38%
- Normalization (Mus musculus [5]): 90%

Structure (SMILES): Cc1oc(-c2ccccc2)nc1CN(c1ccccc1)S(=O)(=O)c1ccc(CC2SC(=O)NC2=O)cc1 (stereo not drawn)
- Normalization (Mus musculus [4]): 32%

Structure (SMILES): Cc1ccc(-c2nc(CCC(=O)c3ccc(/C=C4\SC(=O)NC4=O)cc3)c(C)o2)o1
- Normalization (Mus musculus [2]): 1%
- Normalization (Mus musculus [5]): 76%

Structure (SMILES): Cc1ccccc1/C=C/C(=O)c1ccc(CC2SC(=O)NC2=O)cc1 (stereo not drawn)
- Normalization (Mus musculus [1]): 21%

Structure (SMILES): O=C1NC(=O)C(Cc2ccc(C(=O)/C=C/c3ccco3)cc2)S1 (stereo not drawn)
- Normalization (Mus musculus [1]): 65%

Structure (SMILES): Cc1ccc(-c2nc(CCC(=O)c3ccc(CC4SC(=O)NC4=O)s3)co2)cc1 (stereo not drawn)
- Normalization (Mus musculus [4]): 0%
- Normalization (Mus musculus [5]): 10%

Structure (SMILES): O=C1NC(=O)C(Cc2ccc(C(=O)/C=C/c3cccc(Cl)c3)cc2)S1 (stereo not drawn)
- Normalization (Mus musculus [1]): 4%

Structure (SMILES): O=C1NC(=O)C(Cc2ccc(C(=O)CCc3csc(-c4ccccc4)n3)cc2)S1 (stereo not drawn)
- Normalization (Mus musculus [3]): 91%
- Normalization (Mus musculus [4]): 48%

Structure (SMILES): Cc1oc(-c2ccccc2)nc1/C=C/C(=O)c1ccc(CC2SC(=O)NC2=O)cc1 (stereo not drawn)
- Normalization (Mus musculus [3]): 100%
- Normalization (Mus musculus [1]): 59%

Structure (SMILES): O=C1NC(=O)C(Cc2ccc(C(=O)/C=C/c3ccccc3Cl)cc2)S1 (stereo not drawn)
- Normalization (Mus musculus [3]): 65%
- Normalization (Mus musculus [1]): 44%

Structure (SMILES): O=C1NC(=O)C(Cc2ccc(C(=O)CCCc3ccccc3)cc2)S1 (stereo not drawn)
- Normalization (Mus musculus [1]): 26%

Structure (SMILES): CCc1ccc(CCC(=O)c2ccc(CC3SC(=O)NC3=O)cc2)nc1 (stereo not drawn)
- Normalization (Mus musculus [3]): 0%
- Normalization (Mus musculus [1]): 41%

Structure (SMILES): CCOC(=O)c1ccc(/C=C/C(=O)c2ccc(CC3SC(=O)NC3=O)cc2)cc1 (stereo not drawn)
- Normalization (Mus musculus [1]): 4%

Structure (SMILES): O=C1NC(=O)C(Cc2ccc(C(O)CCc3ccccc3)cc2)S1 (stereo not drawn)
- Normalization (Mus musculus [3]): 47%
- Normalization (Mus musculus [1]): 89%

Structure (SMILES): Cc1oc(-c2ccc(O)cc2)nc1CCC(=O)c1ccc(CC2SC(=O)NC2=O)cc1 (stereo not drawn)
- Normalization (Mus musculus [5]): 0%

Structure (SMILES): O=C1NC(=O)C(Cc2ccc(C(O)CCc3ccccn3)cc2)S1 (stereo not drawn)
- Normalization (Mus musculus [1]): 13%

Structure (SMILES): Cc1oc(-c2ccco2)nc1CCC(=O)c1ccc(/C=C2\SC(=O)NC2=O)cc1
- Normalization (Mus musculus [5]): 55%

Structure (SMILES): Cc1cc(-c2nc(CCC(=O)c3ccc(CC4SC(=O)NC4=O)cc3)c(C)o2)cc(C)c1O (stereo not drawn)
- Normalization (Mus musculus [2]): 30%
- Normalization (Mus musculus [5]): 100%

Structure (SMILES): Cc1oc(-c2ccc(Cl)cc2)nc1CCC(=O)c1ccc(CC2SC(=O)NC2=O)s1 (stereo not drawn)
- Normalization (Mus musculus [4]): 100%
- Normalization (Mus musculus [5]): 51%

Structure (SMILES): Cc1oc(-c2ccccc2)nc1CN(C)S(=O)(=O)c1ccc(CC2SC(=O)NC2=O)cc1 (stereo not drawn)
- Normalization (Mus musculus [3]): 9%

Structure (SMILES): Cc1oc(-c2ccccc2)nc1CC(=O)N(C)c1ccc(CC2SC(=O)NC2=O)cc1 (stereo not drawn)
- Normalization (Mus musculus [3]): 9%

Structure (SMILES): Cc1oc(-c2ccccc2)nc1CC(=O)Nc1ccc(CC2SC(=O)NC2=O)cc1 (stereo not drawn)
- Normalization (Mus musculus [3]): 64%
- Normalization (Mus musculus [4]): 16%

Structure (SMILES): O=C1NC(=O)C(Cc2ccc(C(=O)/C=C/c3ccc(Br)cc3)cc2)S1 (stereo not drawn)
- Normalization (Mus musculus [1]): 28%

Structure (SMILES): O=C1NC(=O)C(Cc2ccc(C(=O)/C=C/c3ccccc3Cc3ccccc3)cc2)S1 (stereo not drawn)
- Normalization (Mus musculus [1]): 56%

Structure (SMILES): Cc1oc(-c2ccccc2)nc1CNC(=O)c1ccc(CC2SC(=O)NC2=O)cc1 (stereo not drawn)
- Normalization (Mus musculus [3]): 50%
- Normalization (Mus musculus [4]): 49%

Structure (SMILES): Cc1oc(-c2ccccc2)nc1CC/C(=N\O)c1ccc(CC2SC(=O)NC2=O)cc1 (stereo not drawn)
- Normalization (Mus musculus [3]): 100%
- Normalization (Mus musculus [2]): 0%
- Normalization (Mus musculus [5]): 99%

Structure (SMILES): Cc1oc(-c2ccc3ccccc3c2)nc1CCS(=O)(=O)c1ccc(CC2SC(=O)NC2=O)cc1 (stereo not drawn)
- Normalization (Mus musculus [3]): 0%
- Normalization (Mus musculus [4]): 0%

Structure (SMILES): CO/N=C(\CCc1nc(-c2ccccc2)oc1C)c1ccc(CC2SC(=O)NC2=O)cc1 (stereo not drawn)
- Normalization (Mus musculus [3]): 100%
- Normalization (Mus musculus [5]): 0%

Structure (SMILES): Cc1oc(-c2ccc3ccccc3c2)nc1CCC(=O)c1ccc(CC2SC(=O)NC2=O)cc1 (stereo not drawn)
- Normalization (Mus musculus [5]): 39%

Structure (SMILES): Cc1oc(-c2ccccc2)nc1CNS(=O)(=O)c1ccc(CC2SC(=O)NC2=O)cc1 (stereo not drawn)
- Normalization (Mus musculus [3]): 0%

Structure (SMILES): O=C1NC(=O)C(Cc2ccc(C(=O)/C=C/c3nc4ccccc4s3)cc2)S1 (stereo not drawn)
- Normalization (Mus musculus [1]): 0%

Structure (SMILES): Cc1oc(-c2ccccc2)nc1CCCc1ccc(CC2SC(=O)NC2=O)cc1 (stereo not drawn)
- Normalization (Mus musculus [2]): 37%

Structure (SMILES): O=C1NC(=O)C(Cc2ccc(C(=O)CCc3ccc(-c4ccccc4)cc3)cc2)S1 (stereo not drawn)
- Normalization (Mus musculus [3]): 54%
- Normalization (Mus musculus [1]): 71%

Structure (SMILES): Cc1oc(-c2ccccc2)nc1CCC(O)c1ccc(CC2SC(=O)NC2=O)s1 (stereo not drawn)
- Normalization (Mus musculus [3]): 100%
- Normalization (Mus musculus [5]): 23%

Structure (SMILES): Cc1oc(-c2ccccc2)nc1CCS(=O)(=O)c1ccc(CC2SC(=O)NC2=O)cc1 (stereo not drawn)
- Normalization (Mus musculus [3]): 69%
- Normalization (Mus musculus [5]): 11%

Structure (SMILES): Cc1ccc(-c2nc(CCC(=O)c3ccc(/C=C4\SC(=O)NC4=O)cc3)c(C)o2)cc1
- Normalization (Mus musculus [2]): 27%
- Normalization (Mus musculus [5]): 0%

Structure (SMILES): COc1ccc(/C=C/C(=O)c2ccc(CC3SC(=O)NC3=O)cc2)cc1 (stereo not drawn)
- Normalization (Mus musculus [3]): 0%
- Normalization (Mus musculus [1]): 68%

Structure (SMILES): O=C1NC(=O)C(Cc2ccc(C(=O)CCc3ccc(OCc4ccccc4)cc3)cc2)S1 (stereo not drawn)
- Normalization (Mus musculus [1]): 45%

Structure (SMILES): COc1ccc(-c2nc(CCC(=O)c3ccc(CC4SC(=O)NC4=O)cc3)c(C)o2)cc1 (stereo not drawn)
- Normalization (Mus musculus [2]): 43%
- Normalization (Mus musculus [5]): 95%

Structure (SMILES): Cc1ccc(-c2nc(CCC(=O)c3ccc(/C=C4\SC(=O)NC4=O)cc3)co2)cc1
- Normalization (Mus musculus [5]): 53%

Structure (SMILES): Cc1oc(-c2cccs2)nc1CCC(=O)c1ccc(/C=C2\SC(=O)NC2=O)cc1
- Normalization (Mus musculus [5]): 100%

Structure (SMILES): Cc1oc(-c2ccccc2)nc1CC/C(=N\OCc1ccccc1)c1ccc(CC2SC(=O)NC2=O)cc1 (stereo not drawn)
- Normalization (Mus musculus [3]): 17%

Structure (SMILES): Cc1nc(-c2ccccc2)sc1CCC(=O)c1ccc(CC2SC(=O)NC2=O)cc1 (stereo not drawn)
- Normalization (Mus musculus [3]): 75%
- Normalization (Mus musculus [4]): 33%
